Data on 28 compounds can be found in ChEMBL document CHEMBL1137382, “Synthesis and structure-activity relationships of carbazole sulfonamides as a novel class of antimitotic agents against solid tumors” (J Med Chem, 2006).

pIC50: −log10 of the molar value. Active and inactive are the calls of the source. The calls are words filed in the database; no cut-off is given here.

The subject of data set [1] is MCF7. In words: Reduction in tumor volume of human MCF7 cell xenografted in nude mice at 100 mg/kg, ip. Type of data set: functional. Conditions: Mus musculus, route intraperitoneal. A digest of the protocol:
(§1)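 Female nude mice carry sc xenografts (MCF-7, 8 × 10⁶ cells, after sc estrogen 0.25 mg/mouse 24 h before; or Bel-7402). At 90–120 mm³, mice were randomised into groups of five. Dosing ip q2d for 5–6 weeks, 100 mg/kg for MCF-7 and 60 mg/kg for Bel-7402, with a solvent control. Tumor volume from caliper width and length, mean of n = 5.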

Another data set has as its system DMS-79. In words: Antiproliferative activity against human DMS79 cells after 72 hrs. Type of data set: functional, cell-based. Conditions: DMS-79, 72 h. The gist of the method: (§2)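 Cells grown in RPMI-1640 with 10% heat-inactivated FCS, penicillin and streptomycin, 5% CO2, 37 °C, used in exponential growth. 5 × 10⁴ cells per well exposed to compound at 0–10 µM for 72 h at 37 °C. IC50 (concentration killing 50% of cells versus untreated controls) determined in duplicate by nonlinear regression.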

Data set [2] has as its system MCF7. In words: Antiproliferative activity against human MCF7 cells after 72 hrs. Type of data set: functional, cell-based. Conditions: MCF7, 72 h. The gist of the method: as §2
In data set [3] the test system is MCF7. In words: Induction of apoptosis in human MCF7 cell line assessed as increase in cyclin B1 expression upto 48 hrs. Type of data set: functional, cell-based. The gist of the method:
(§3)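 MCF-7 cells treated at 0.022–2.2 µM, or at 0.22 µM for 0–48 h. Lysed on ice in Tris/NaCl/NP-40/PMSF/aprotinin buffer and protein measured by Bradford. Blots blocked in 5% milk/TBST and probed with monoclonal antibodies to bcl-2, p53, cdc-2 and cyclin B1, then HRP anti-mouse. Signals detected by ECL on film.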

Another data set concerns PC-3. In words: Antiproliferative activity against human PC3 cells after 72 hrs. Type of data set: functional, cell-based. Conditions: PC-3, 72 h. The gist of the method: as §2
In data set [4] the test system is MCF7. In words: Induction of apoptosis in human MCF7 cell line assessed as increase in cdc2 expression upto 48 hrs. Type of data set: functional, cell-based. A digest of the protocol:
as §3

Data set [5] relates to MCF7. In words: Induction of apoptosis in human MCF7 cell line assessed as increase in P-p53 expression upto 48 hrs. Type of data set: functional, cell-based. A digest of the protocol: as §3
The subject of a further data set is MOLT-3. In words: Antiproliferative activity against human Molt3 cells after 72 hrs. Type of data set: functional, cell-based. Conditions: MOLT-3, 72 h. The gist of the method:
as §2

Data set [6] has as its system MCF7. In words: Cell cycle arrest in MCF7 cells by accumulation at M phase at 0.22 to 1.1 uM after 24 hrs. Conditions: Homo sapiens. Type of data set: functional, cell-based. The gist of the method:
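MCF-7 cells exposed at 0.22 µM for up to 24 h. Cells trypsin/EDTA-harvested (1.5 × 10⁶), PBS-washed, RNase-treated (0.5 µg/µL final, 37 °C, 30 min), fixed in ice-cold 70% ethanol ≥12 h at 4 °C, and stained with propidium iodide (0.1 µg/µL final, 4 °C, 60 min). ≥10⁴ events analysed by flow cytometry. Mitotic arrest also scored on Giemsa-stained cytospins by chromosome spreading.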

Data set [7] is described as follows: Toxicity ip dosed mouse. Type of data set: organism-based. Conditions: in vivo.
For data set [8], the system named is Bel-7402. In words: Antiproliferative activity against human Bel7402 cells after 72 hrs. Type of data set: functional, cell-based. Conditions: Bel-7402, 72 h. The gist of the method:
as §2

Another data set has as its system CEM (human). In words: Antiproliferative activity against human CEM cells after 72 hrs.
Data set [9] deals with Bel-7402. In words: Reduction in tumor volume of human Bel7402 cell xenografted in nude mice at 60 mg/kg, ip. Type of data set: functional. Conditions: Mus musculus, Bel-7402, ip, route intraperitoneal. A digest of the protocol: as §1
(In general: Xenograft models place foreign cells or tissue in a host animal.)

For another data set, the system named is DU-145. In words: Antiproliferative activity against human DU145 cells after 72 hrs. Type of data set: functional, cell-based. Conditions: DU-145, 72 h. A digest of the protocol:
as §2

Data set [10] in a line: Antiproliferative activity against human DND1 cells after 72 hrs. Type of data set: functional, cell-based. Conditions: DND1, 72 h. The gist of the method: as §2

Usually inhibition in vivo stands for the change of the read-out against control, counted positive when it falls. Read a low inhibition in vivo as a response near the control. As a reminder, the pIC50 is the IC50 on a negative log10 scale, so that one unit is a factor of ten. Usually LD50 stands for the dose expected to kill half of the subjects tested. A low value points to a more toxic substance. In the data set with MCF7 [1], `CCn1c2ccccc2c2cc(S(=O)(=O)Nc3cc(OC)c(OC)c(OC)c3)ccc21` came in with an inhibition in vivo at 100 mg/kg of 75%. The negative logarithm of the IC50 (pIC50) in the data set on DMS-79 is 5.72; in the data set on MCF7 [2], 7.05; with PC-3, 6.70; in the data set with MOLT-3 it was 7.70; with Bel-7402 [8] it was 6.70; in the data set on CEM (human), 7.25. Also, the pIC50 in the data set on DU-145 was 6.22; in data set [10], 7.05. The outcome in the data set on MCF7 [3], in the data set on MCF7 [4], in the data set with MCF7 [5] and with MCF7 [6] was Active. The same compound yielded an LD50 in data set [7] greater than 500 mg/kg. For the same compound, 60 mg/kg produced 55% inhibition in vivo with Bel-7402 [9].

As for `CCn1c2ccccc2c2cc(S(=O)(=O)Nc3ccc(F)cc3)ccc21`, the pIC50 with CEM (human) is 5.66.

Compound `CCn1c2ccccc2c2cc(S(=O)(=O)Nc3ccc(OC)cc3)ccc21` gave a pIC50 in the data set with CEM (human) of less than 5.00.

Consider `CCn1c2ccccc2c2cc(S(=O)(=O)Nc3cc(OC)cc(OC)c3)ccc21`, for which the pIC50 in the data set with CEM (human) was 6.01.

In turn, `CCn1c2ccccc2c2cc(NS(=O)(=O)c3ccc(OC)cc3)ccc21` gave a pIC50 in the data set with CEM (human) of less than 5.00.

Turning to `CCn1c2ccccc2c2cc(NS(=O)(=O)c3ccc(OC)cc3[N+](=O)[O-])ccc21`, in the data set on CEM (human), the pIC50 is less than 5.00.

In the data set on CEM (human), `CCn1c2ccccc2c2cc(NS(=O)(=O)c3cccc(C#N)c3)ccc21` showed a pIC50 of 5.88.

In the case of `CCn1c2ccccc2c2cc(S(=O)(=O)Nc3ccc(OC)c(Cl)c3)ccc21`, the pIC50 in the data set with CEM (human) was 6.32.

For `CCn1c2ccccc2c2cc(S(=O)(=O)Nc3cc(Cl)c(OC)cc3OC)ccc21`, the pIC50 in the data set on CEM (human) is 7.17.

With `CCn1c2ccccc2c2cc(S(=O)(=O)NCc3cc(OC)c(OC)c(OC)c3)ccc21`, in the data set on CEM (human), the pIC50 was less than 5.00.

For `CCn1c2ccccc2c2cc(S(=O)(=O)Nc3ccc(OC)cc3OC)ccc21`, the pIC50 is 7.32 with MCF7 [2]; 6.84 with PC-3; 7.32 in the data set on MOLT-3; 7.02 with Bel-7402 [8]; 7.24 in the data set with CEM (human); 6.84 in the data set on DU-145. The compound further gave a pIC50 in [10] of 6.92.

Take `CCn1c2ccccc2c2cc(S(=O)(=O)Nc3cc(OC)c(Cl)cc3OC)ccc21`: the pIC50 in the data set on MCF7 [2] is 7.17; with PC-3, 7.05; with MOLT-3, 7.17; in the data set with Bel-7402 [8] it was 6.87; in the data set with CEM (human), 7.25; in the data set on DU-145, 6.77. This compound gave a pIC50 in [10] of 7.05.

In the data set with CEM (human), `CCn1c2ccccc2c2cc(S(=O)(=O)Nc3ccc(OC)c(OC)c3)ccc21` showed a pIC50 of 5.61.

`CCn1c2ccccc2c2cc(NS(=O)(=O)c3cc(OC)ccc3OC)ccc21` showed a negative logarithm of the IC50 (pIC50) in the data set on CEM (human) of 6.22.

As for `CCn1c2ccccc2c2cc(S(=O)(=O)Nc3cc(OC)ccc3OC)ccc21`, the pIC50 is 7.01 in the data set on MCF7 [2]; 6.11 with PC-3; 7.31 with MOLT-3; 6.66 in the data set on Bel-7402 [8]; 7.21 in the data set on CEM (human); 6.44 in the data set on DU-145. In data set [10], this compound had a pIC50 of 6.71.

With `COc1cc(NS(=O)(=O)c2ccc3oc4ccccc4c3c2)cc(OC)c1OC`, the pIC50 in the data set with CEM (human) is less than 5.00.

In the data set on CEM (human), `CCn1c2ccccc2c2cc(S(=O)(=O)Nc3cc(C(F)(F)F)cc(C(F)(F)F)c3)ccc21` showed a pIC50 of less than 5.00.

`CCn1c2ccccc2c2cc(NS(=O)(=O)c3ccc(OC)cc3N)ccc21`: the pIC50 in the data set with CEM (human) was less than 5.00.

Turning to `COc1cc([C@@H]2c3cc4c(cc3[C@H](O)[C@H]3COC(=O)[C@H]23)OCO4)cc(OC)c1OC` [PODOFILOX], the pIC50 with DMS-79 is 7.64; in the data set with MCF7 [2] it was 7.82; in the data set on PC-3, 8.00; in the data set with MOLT-3 it was 7.85; in the data set with Bel-7402 [8], 8.04; in the data set on CEM (human), 8.14. Besides, the pIC50 is 7.28 with DU-145 and 7.92 in data set [10].

`CCn1c2ccccc2c2cc(S(=O)(=O)Nc3ccc(OC)c(N)c3)ccc21` gave a pIC50 in the data set with CEM (human) of 5.66.

Turning to `CCn1c2ccccc2c2cc(NS(=O)(=O)c3ccc(OC)c(OC)c3)ccc21`, the pIC50 in the data set with CEM (human) is 5.58.

With `CCn1c2ccccc2c2cc(S(=O)(=O)Nc3ccc4c(c3)OCO4)ccc21`, the pIC50 in the data set with CEM (human) is 5.20.

The compound `COc1cc(OC)c(NS(=O)(=O)c2ccc3c(c2)c2ccccc2n3C)c(OC)c1` showed a pIC50 in the data set with CEM (human) of 7.15.

Turning to `COc1cc(NS(=O)(=O)c2ccc3c(c2)c2ccccc2n3C)cc(OC)c1OC`, the pIC50 in the data set on DMS-79 was 5.68; with MCF7 [2] it was 7.15; in the data set with PC-3, 6.94; in the data set on MOLT-3, 7.72; with Bel-7402 [8] it was 6.94; with CEM (human), 7.34. The pIC50 in the data set on DU-145 was 6.63; in data set [10] it was 7.15.

Regarding `COc1cc(NS(=O)(=O)c2ccc3[nH]c4ccccc4c3c2)cc(OC)c1OC`, the pIC50 in the data set on CEM (human) is 6.22.

`COc1cc(NS(=O)(=O)c2ccc3c(c2)c2ccccc2n3C)c(OC)cc1Cl` showed a pIC50 in the data set on CEM (human) of 7.34.

Take `CCn1c2ccccc2c2cc(NS(=O)(=O)c3cccc(OC)c3)ccc21`: the pIC50 in the data set with CEM (human) is 6.10.

Take `COc1ccc(/C=C\c2cc(OC)c(OC)c(OC)c2)cc1O` [COMBRETASTATIN A4]: the pIC50 with DMS-79 was 6.91; in the data set with MCF7 [2], 7.92; in the data set on PC-3, 8.55; with MOLT-3 it was 8.03; in the data set on Bel-7402 [8] it was 8.00; in the data set on CEM (human), 8.72. Moreover, the pIC50 in the data set with DU-145 was 8.03; in [10] it was 8.60.
